Results of several laboratories.
Protocols differ between the studies behind these lines.
Cell line: NCI-H460
Read-out: cell growth or viability

SMILES | assay | setting | IC50
CCC(=O)Nc1cc(Nc2nc(N3CCc4sccc4C3)c3cccnc3n2)c(OC)cc1N1CCN(CC)CC1 | MTT | – | 1160 nM
COc1cc(CNC(=O)CCCC/C=C/C(C)C)ccc1OCc1cn(-c2ccc(C#N)cc2)nn1 | SRB | – | 5550 nM
O=C/C(=C/Cc1ccc(O)cc1)c1ccc(O)cc1 | MTT | 24 h | 26.9 µg/mL
COc1cc(N(C)CCN(C)C)c(NC(=O)/C=C/C(C)C)cc1Nc1nc(Nc2cnn(C)c2)c2sccc2n1 | MTT | – | 2250 nM
COc1ccc(C/C=C/c2ccc(O)cc2)cc1 | MTT | 24 h | 14.1 µg/mL
COc1cc(CNC(=O)CCCC/C=C/C(C)C)ccc1OCc1cn(-c2ccc(C(F)(F)F)cc2)nn1 | SRB | – | 6650 nM
CC(C)C[C@H](NC(=O)[C@H](Cc1ccccc1)NC(=O)c1cnccn1)B(O)O | ATP luminescence | – | 30 nM
COc1ccc(-c2cc(=O)c3c(O)c(OC)c(OC)cc3o2)cc1O | – | 48 h | 37500 nM
COc1cc(/C=C/Cc2ccc(O)c(OC)c2)ccc1O | MTT | 24 h | 17.5 µg/mL
O=C1NC(=NCc2cccs2)S/C1=C\c1ccc2ncccc2c1 | – | – | > 10000 nM
C=CC(=O)Nc1cc(Nc2nc(N3CCc4sccc4C3)c3cccnc3n2)c(OC)cc1N(C)CCN(C)C | MTT | – | 5680 nM
CC(=O)c1ccc(/N=N/c2cc(/C=C/C(=O)O)ccc2O)cc1 | MTT | – | > 50000 nM
CCC(=O)Nc1cc(Nc2nc(N3CCc4sccc4C3)c3cccnc3n2)c(OC)cc1N1CCSCC1 | MTT | – | 14300 nM
COc1ccc(C/C=C/c2cc(OC)cc(OC)c2)cc1 | MTT | 24 h | 77.3 µg/mL
COc1cc([C@@H]2c3cc4c(cc3[C@@H](O[C@@H]3O[C@@H]5CO[C@@H](C)O[C@H]5[C@H](O)[C@H]3O)[C@H]3COC(=O)[C@H]23)OCO4)cc(OC)c1O | MTT | 72 h | 830 nM
C#Cc1cccc(Nc2ncnc3cc(OCCOC)c(OCCOC)cc23)c1 | MTT | – | 40 nM
Cc1cccc(-n2ncc(Br)c(Br)c2=O)c1 | resazurin | 96 h | 1430 nM
COc1cc(/C=C/Cc2ccc(O)c(OC)c2)cc(OC)c1 | MTT | 24 h | 16.1 µg/mL
O=C(O)/C=C/c1ccc(O)c(O)c1 | MTT | – | 3900 nM
O=c1[nH]cc(F)c(=O)[nH]1 | MTT | 48 h | 43100 nM
C=CC(=O)Nc1cc(Nc2nc(N3CCc4sccc4C3)c3cccnc3n2)c(OC)cc1N1CCN(CC)CC1 | MTT | – | 652 nM
O=c1[nH]cc(S(=O)(=O)Nc2cccc(-c3nnc(-c4cccc(Cl)c4)o3)c2)c(=O)[nH]1 | MTT | 24 h | 2830 nM
C=CC(=O)Nc1cc(Nc2nc(N3CCc4sccc4C3)c3sccc3n2)c(OC)cc1N1CCN(C)CC1 | MTT | – | 913 nM
COc1cc(C/C=C/c2ccc(O)cc2)ccc1O | MTT | 24 h | 19.9 µg/mL
CCC(=O)Nc1cc(Nc2nc(N3CCc4sccc4C3)c3cccnc3n2)c(OC)cc1N1CCC(N(C)C)CC1 | MTT | – | 2460 nM
COc1ccc(C/C=C/c2ccc(O)c(OC)c2)cc1 | MTT | 24 h | 12.3 µg/mL
CCN1CCN(Cc2ccc(Nc3ncc(F)c(-c4cc(F)c5nc(C)n(C(C)C)c5c4)n3)nc2)CC1 | CCK-8 | – | 962 nM
C=CC(=O)Nc1cc(Nc2nccc(-c3cn(C)c4ccccc34)n2)c(OC)cc1N(C)CCN(C)C | MTT | – | 1970 nM
O=C(O)/C=C/c1ccc(O)cc1 | MTT | – | > 50000 nM
